# Results published in ChEMBL document CHEMBL5303300, “EUbOPEN Chemogenomics Library - Multiplex” (2023).
# Where “and” joins values, the source holds several entries; their conditions need not be identical. Equal entries are not always repeated.
# Legend:
# Assay type in all cases: toxicity, cell-based
# Fibroblast = experiment: Multiplex assay against human fibroblast; details: number of replicates 2
# In short: (§1)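 Cells were classed with CellPathfinder machine-learning gating, first as Hoechst high-intensity objects or normal cells, then (normal cells) as healthy, pyknosed or fragmented nuclei, and finally (pyknosed cells) as mitotic or apoptotic. Staining of live cells at seeding used Hoechst33342, BioTracker Green Microtubule Cytoskeleton Dye, MitoTracker Red and Annexin V Alexa Fluor 680, with imaging on a CQ1 microscope at 37°C and 5% CO2 after compound addition. Tubulin, mitochondrial-mass and membrane-permeability phenotypes are per cents of healthy-nucleus cells.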
# U2OS = experiment: Multiplex assay against U2OS; details: human, number of replicates 2; in short: as §1
# HEK-293T = experiment: Multiplex assay against HEK293T; details: human, number of replicates 2; in short: as §1
# [1] = 12 h, 1 µM, compound concentration 1 uM
# [2] = 12 h, 10 µM, compound concentration 10 uM
# [3] = 24 h, 1 µM, compound concentration 1 uM
# [4] = 24 h, 10 µM, compound concentration 10 uM
# [5] = 48 h, 1 µM, compound concentration 1 uM
# [6] = 48 h, 10 µM, compound concentration 10 uM
structure (smiles),measurement,setting,value
O=C1CCCN1CCNc1nc(Nc2ccc(Cl)c(Cl)c2)ncc1C(F)(F)F,Population Apoptotic (%),Fibroblast; [1],38% and 28%
same,Population Fragmented Nuclei (%),Fibroblast; [1],10% and 8%
same,Population Healthy Nuclei (%),Fibroblast; [1],76% and 68%
same,Population Hoechst High Intensity Objects (%),Fibroblast; [1],0%
same,Population Membrane Permeable-Phenotype (%),Fibroblast; [1],2% and 1%
same,Population Mitochondria Different-Phenotype (%),Fibroblast; [1],1%
same,Population Mitotic Cells (%),Fibroblast; [1],61% and 71%
same,Population Normal (%),Fibroblast; [1],100%
same,Population Pyknosed Nuclei (%),Fibroblast; [1],13% and 22%
same,Population Tubulin-Different-Phenotype (%),Fibroblast; [1],12% and 9%
same,Total Cell Count,Fibroblast; [1],233 and 219
same,Population Apoptotic (%),Fibroblast; [2],52% and 36%
same,Population Fragmented Nuclei (%),Fibroblast; [2],6% and 15%
same,Population Healthy Nuclei (%),Fibroblast; [2],40% and 52%
same,Population Hoechst High Intensity Objects (%),Fibroblast; [2],0%
same,Population Membrane Permeable-Phenotype (%),Fibroblast; [2],19% and 26%
same,Population Mitochondria Different-Phenotype (%),Fibroblast; [2],1% and 4%
same,Population Mitotic Cells (%),Fibroblast; [2],47% and 63%
same,Population Normal (%),Fibroblast; [2],100%
same,Population Pyknosed Nuclei (%),Fibroblast; [2],52% and 32%
same,Population Tubulin-Different-Phenotype (%),Fibroblast; [2],35% and 50%
same,Total Cell Count,Fibroblast; [2],138 and 193
same,Population Apoptotic (%),Fibroblast; [3],54% and 41%
same,Population Fragmented Nuclei (%),Fibroblast; [3],8% and 6%
same,Population Healthy Nuclei (%),Fibroblast; [3],76% and 70%
same,Population Hoechst High Intensity Objects (%),Fibroblast; [3],0%
same,Population Membrane Permeable-Phenotype (%),Fibroblast; [3],5%
same,Population Mitochondria Different-Phenotype (%),Fibroblast; [3],1% and 0%
same,Population Mitotic Cells (%),Fibroblast; [3],45% and 58%
same,Population Normal (%),Fibroblast; [3],100%
same,Population Pyknosed Nuclei (%),Fibroblast; [3],14% and 22%
same,Population Tubulin-Different-Phenotype (%),Fibroblast; [3],14% and 9%
same,Total Cell Count,Fibroblast; [3],234 and 227
same,Population Apoptotic (%),Fibroblast; [4],70% and 60%
same,Population Fragmented Nuclei (%),Fibroblast; [4],6% and 15%
same,Population Healthy Nuclei (%),Fibroblast; [4],44% and 50%
same,Population Hoechst High Intensity Objects (%),Fibroblast; [4],0%
same,Population Membrane Permeable-Phenotype (%),Fibroblast; [4],16% and 14%
same,Population Mitochondria Different-Phenotype (%),Fibroblast; [4],3% and 5%
same,Population Mitotic Cells (%),Fibroblast; [4],29% and 39%
same,Population Normal (%),Fibroblast; [4],99% and 100%
same,Population Pyknosed Nuclei (%),Fibroblast; [4],48% and 34%
same,Population Tubulin-Different-Phenotype (%),Fibroblast; [4],53% and 50%
same,Total Cell Count,Fibroblast; [4],135 and 198
same,Population Apoptotic (%),Fibroblast; [5],82% and 66%
same,Population Fragmented Nuclei (%),Fibroblast; [5],13% and 11%
same,Population Healthy Nuclei (%),Fibroblast; [5],73% and 72%
same,Population Hoechst High Intensity Objects (%),Fibroblast; [5],0%
same,Population Membrane Permeable-Phenotype (%),Fibroblast; [5],2% and 1%
same,Population Mitochondria Different-Phenotype (%),Fibroblast; [5],0%
same,Population Mitotic Cells (%),Fibroblast; [5],17% and 33%
same,Population Normal (%),Fibroblast; [5],100% and 99%
same,Population Pyknosed Nuclei (%),Fibroblast; [5],12% and 15%
same,Population Tubulin-Different-Phenotype (%),Fibroblast; [5],11% and 6%
same,Total Cell Count,Fibroblast; [5],230 and 215
same,Population Apoptotic (%),Fibroblast; [6],89% and 74%
same,Population Fragmented Nuclei (%),Fibroblast; [6],9% and 17%
same,Population Healthy Nuclei (%),Fibroblast; [6],52% and 53%
same,Population Hoechst High Intensity Objects (%),Fibroblast; [6],0%
same,Population Membrane Permeable-Phenotype (%),Fibroblast; [6],21% and 12%
same,Population Mitochondria Different-Phenotype (%),Fibroblast; [6],0% and 2%
same,Population Mitotic Cells (%),Fibroblast; [6],10% and 25%
same,Population Normal (%),Fibroblast; [6],99% and 100%
same,Population Pyknosed Nuclei (%),Fibroblast; [6],37% and 28%
same,Population Tubulin-Different-Phenotype (%),Fibroblast; [6],40% and 31%
same,Total Cell Count,Fibroblast; [6],124 and 180
same,Population Apoptotic (%),U2OS; [1],50% and 68%
same,Population Fragmented Nuclei (%),U2OS; [1],5% and 3%
same,Population Healthy Nuclei (%),U2OS; [1],70% and 91%
same,Population Hoechst High Intensity Objects (%),U2OS; [1],0%
same,Population Membrane Permeable-Phenotype (%),U2OS; [1],0% and 3%
same,Population Mitochondria Different-Phenotype (%),U2OS; [1],0% and 1%
same,Population Mitotic Cells (%),U2OS; [1],50% and 31%
same,Population Normal (%),U2OS; [1],100%
same,Population Tubulin-Different-Phenotype (%),U2OS; [1],91% and 81%
same,Population Apoptotic (%),U2OS; [2],100% and 57%
same,Population Healthy Nuclei (%),U2OS; [2],73% and 80%
same,Population Hoechst High Intensity Objects (%),U2OS; [2],0%
same,Population Membrane Permeable-Phenotype (%),U2OS; [2],7% and 5%
same,Population Mitochondria Different-Phenotype (%),U2OS; [2],7% and 0%
same,Population Normal (%),U2OS; [2],100% and 99%
same,Population Pyknosed Nuclei (%),U2OS; [2],5% and 13%
same,Population Tubulin-Different-Phenotype (%),U2OS; [2],64% and 50%
same,Population Apoptotic (%),U2OS; [3],100% and 73%
same,Population Fragmented Nuclei (%),U2OS; [3],0% and 3%
same,Population Healthy Nuclei (%),U2OS; [3],90%
same,Population Hoechst High Intensity Objects (%),U2OS; [3],0%
same,Population Membrane Permeable-Phenotype (%),U2OS; [3],0% and 2%
same,Population Mitochondria Different-Phenotype (%),U2OS; [3],0%
same,Population Normal (%),U2OS; [3],100%
same,Population Pyknosed Nuclei (%),U2OS; [3],9% and 5%
same,Population Tubulin-Different-Phenotype (%),U2OS; [3],96% and 79%
same,Population Apoptotic (%),U2OS; [4],70% and 80%
same,Population Healthy Nuclei (%),U2OS; [4],86% and 70%
same,Population Hoechst High Intensity Objects (%),U2OS; [4],0%
same,Population Membrane Permeable-Phenotype (%),U2OS; [4],3%
same,Population Mitochondria Different-Phenotype (%),U2OS; [4],1% and 0%
same,Population Mitotic Cells (%),U2OS; [4],29% and 20%
same,Population Normal (%),U2OS; [4],100%
same,Population Pyknosed Nuclei (%),U2OS; [4],10% and 12%
same,Population Tubulin-Different-Phenotype (%),U2OS; [4],57% and 35%
same,Population Apoptotic (%),U2OS; [5],71% and 84%
same,Population Fragmented Nuclei (%),U2OS; [5],8% and 3%
same,Population Healthy Nuclei (%),U2OS; [5],79% and 92%
same,Population Hoechst High Intensity Objects (%),U2OS; [5],0%
same,Population Membrane Permeable-Phenotype (%),U2OS; [5],0% and 1%
same,Population Mitochondria Different-Phenotype (%),U2OS; [5],2% and 0%
same,Population Mitotic Cells (%),U2OS; [5],28% and 15%
same,Population Normal (%),U2OS; [5],100%
same,Population Pyknosed Nuclei (%),U2OS; [5],12% and 4%
same,Population Tubulin-Different-Phenotype (%),U2OS; [5],95% and 87%
same,Population Apoptotic (%),U2OS; [6],86% and 75%
same,Population Fragmented Nuclei (%),U2OS; [6],5% and 6%
same,Population Healthy Nuclei (%),U2OS; [6],79% and 76%
same,Population Hoechst High Intensity Objects (%),U2OS; [6],0%
same,Population Membrane Permeable-Phenotype (%),U2OS; [6],4% and 2%
same,Population Mitochondria Different-Phenotype (%),U2OS; [6],0% and 2%
same,Population Mitotic Cells (%),U2OS; [6],13% and 25%
same,Population Normal (%),U2OS; [6],99% and 100%
same,Population Pyknosed Nuclei (%),U2OS; [6],14% and 17%
same,Population Tubulin-Different-Phenotype (%),U2OS; [6],67% and 47%
same,Population Apoptotic (%),HEK-293T; [1],57% and 53%
same,Population Fragmented Nuclei (%),HEK-293T; [1],5% and 3%
same,Population Healthy Nuclei (%),HEK-293T; [1],80% and 83%
same,Population Hoechst High Intensity Objects (%),HEK-293T; [1],9%
same,Population Membrane Permeable-Phenotype (%),HEK-293T; [1],3% and 1%
same,Population Mitochondria Different-Phenotype (%),HEK-293T; [1],26% and 20%
same,Population Mitotic Cells (%),HEK-293T; [1],42% and 46%
same,Population Normal (%),HEK-293T; [1],90%
same,Population Pyknosed Nuclei (%),HEK-293T; [1],13%
same,Population Tubulin-Different-Phenotype (%),HEK-293T; [1],60% and 61%
same,Total Cell Count,HEK-293T; [1],624 and 889
same,Population Apoptotic (%),HEK-293T; [2],57% and 62%
same,Population Fragmented Nuclei (%),HEK-293T; [2],3% and 5%
same,Population Healthy Nuclei (%),HEK-293T; [2],76%
same,Population Hoechst High Intensity Objects (%),HEK-293T; [2],11% and 7%
same,Population Membrane Permeable-Phenotype (%),HEK-293T; [2],5% and 4%
same,Population Mitochondria Different-Phenotype (%),HEK-293T; [2],30% and 21%
same,Population Mitotic Cells (%),HEK-293T; [2],42% and 37%
same,Population Normal (%),HEK-293T; [2],88% and 92%
same,Population Pyknosed Nuclei (%),HEK-293T; [2],19% and 18%
same,Population Tubulin-Different-Phenotype (%),HEK-293T; [2],67% and 66%
same,Total Cell Count,HEK-293T; [2],488 and 473
same,Population Apoptotic (%),HEK-293T; [3],57% and 53%
same,Population Fragmented Nuclei (%),HEK-293T; [3],9% and 7%
same,Population Healthy Nuclei (%),HEK-293T; [3],80% and 81%
same,Population Hoechst High Intensity Objects (%),HEK-293T; [3],8% and 9%
same,Population Membrane Permeable-Phenotype (%),HEK-293T; [3],2% and 1%
same,Population Mitochondria Different-Phenotype (%),HEK-293T; [3],5% and 4%
same,Population Mitotic Cells (%),HEK-293T; [3],42% and 46%
same,Population Normal (%),HEK-293T; [3],91% and 90%
same,Population Pyknosed Nuclei (%),HEK-293T; [3],10%
same,Population Tubulin-Different-Phenotype (%),HEK-293T; [3],32% and 31%
same,Total Cell Count,HEK-293T; [3],951 and 1356
same,Population Apoptotic (%),HEK-293T; [4],56% and 71%
same,Population Fragmented Nuclei (%),HEK-293T; [4],7% and 5%
same,Population Healthy Nuclei (%),HEK-293T; [4],78% and 79%
same,Population Hoechst High Intensity Objects (%),HEK-293T; [4],8% and 7%
same,Population Membrane Permeable-Phenotype (%),HEK-293T; [4],5% and 3%
same,Population Mitochondria Different-Phenotype (%),HEK-293T; [4],13% and 8%
same,Population Mitotic Cells (%),HEK-293T; [4],43% and 28%
same,Population Normal (%),HEK-293T; [4],91% and 92%
same,Population Pyknosed Nuclei (%),HEK-293T; [4],13% and 15%
same,Population Tubulin-Different-Phenotype (%),HEK-293T; [4],39% and 36%
same,Total Cell Count,HEK-293T; [4],751 and 650
same,Population Apoptotic (%),HEK-293T; [5],17% and 24%
same,Population Fragmented Nuclei (%),HEK-293T; [5],14% and 12%
same,Population Healthy Nuclei (%),HEK-293T; [5],82% and 83%
same,Population Hoechst High Intensity Objects (%),HEK-293T; [5],10% and 12%
same,Population Membrane Permeable-Phenotype (%),HEK-293T; [5],6% and 2%
same,Population Mitochondria Different-Phenotype (%),HEK-293T; [5],0%
same,Population Mitotic Cells (%),HEK-293T; [5],82% and 75%
same,Population Normal (%),HEK-293T; [5],89% and 87%
same,Population Pyknosed Nuclei (%),HEK-293T; [5],3%
same,Population Tubulin-Different-Phenotype (%),HEK-293T; [5],14% and 17%
same,Total Cell Count,HEK-293T; [5],2336 and 2853
same,Population Apoptotic (%),HEK-293T; [6],23% and 27%
same,Population Fragmented Nuclei (%),HEK-293T; [6],11% and 9%
same,Population Healthy Nuclei (%),HEK-293T; [6],83% and 86%
same,Population Hoechst High Intensity Objects (%),HEK-293T; [6],8% and 5%
same,Population Membrane Permeable-Phenotype (%),HEK-293T; [6],5% and 4%
same,Population Mitochondria Different-Phenotype (%),HEK-293T; [6],2% and 3%
same,Population Mitotic Cells (%),HEK-293T; [6],76% and 72%
same,Population Normal (%),HEK-293T; [6],91% and 94%
same,Population Pyknosed Nuclei (%),HEK-293T; [6],5% and 4%
same,Population Tubulin-Different-Phenotype (%),HEK-293T; [6],16% and 28%
same,Total Cell Count,HEK-293T; [6],1562 and 1106
